Laboratory results as given in ChEMBL document CHEMBL3792365, “Dioxol and dihydrodioxin analogs of 2- and 3-phenylacetonitriles as potent anti-cancer agents with nanomolar activity against a variety of human cancer cells” (2016).

Tests used:
Assay type in all cases: functional
[1] = Growth inhibition of human SNB75 cells after 48 hrs by sulforhodamine B assay; conditions: SNB-75, 48 h
How it was run: (§1)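 Five-dose concentration series run across a panel of 60 human tumour cell lines. GI50 is taken as the drug concentration giving a 50% reduction in net protein increase relative to untreated control cells.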

[2] = Growth inhibition of human OVCAR3 cells after 48 hrs by sulforhodamine B assay; conditions: OVCAR-3, 48 h; how it was run: as §1
SK-MEL-5 = assay: Growth inhibition of human SK-MEL-5 cells after 48 hrs by sulforhodamine B assay; conditions: SK-MEL-5, 48 h; how it was run: as §1
[3] = Growth inhibition of human UO31 cells after 48 hrs by sulforhodamine B assay; conditions: UO-31, 48 h
How it was run: (§2)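 Five-dose testing across the 60-line human tumour cell panel. GI50 is the drug concentration that gives a 50% reduction in net protein increase relative to control cells.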

NCI-H23 = assay: Growth inhibition of human NCI-H23 cells after 48 hrs by sulforhodamine B assay; conditions: NCI-H23, 48 h; how it was run: as §1
[4] = Growth inhibition of human Caki1 cells after 48 hrs by sulforhodamine B assay; conditions: CAKI-1, 48 h
How it was run: (§3)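 Five-dose testing against a 60-line human tumor cell panel. GI50 is the drug concentration giving a 50% reduction in net protein increase relative to untreated control cells.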

CCRF-CEM = assay: Growth inhibition of human CCRF-CEM cells after 48 hrs by sulforhodamine B assay; how it was run: as §3
[5] = Growth inhibition of human HCT15 cells after 48 hrs by sulforhodamine B assay; conditions: HCT-15, 48 h; how it was run: as §3
[6] = Growth inhibition of human SF295 cells after 48 hrs by sulforhodamine B assay; conditions: SF-295, 48 h; how it was run: as §1
HT-29 = assay: Growth inhibition of human HT-29 cells after 48 hrs by sulforhodamine B assay; conditions: HT-29, 48 h; how it was run: as §3
[7] = Growth inhibition of human HOP62 cells after 48 hrs by sulforhodamine B assay; conditions: HOP-62, 48 h; how it was run: as §3
[8] = Growth inhibition of human IGROV1 cells after 48 hrs by sulforhodamine B assay; conditions: IGROV-1, 48 h; how it was run: as §3
[9] = Growth inhibition of human COLO205 cells after 48 hrs by sulforhodamine B assay; conditions: COLO 205, 48 h; how it was run: as §3
[10] = Growth inhibition of human SF268 cells after 48 hrs by sulforhodamine B assay; conditions: SF-268, 48 h; how it was run: as §1
A498 = assay: Growth inhibition of human A498 cells after 48 hrs by sulforhodamine B assay; conditions: A498, 48 h; how it was run: as §3
A549 = assay: Growth inhibition of human A549/ATCC cells after 48 hrs by sulforhodamine B assay; conditions: A549, 48 h; how it was run: as §3
KM12 = assay: Growth inhibition of human KM12 cells after 48 hrs by sulforhodamine B assay; conditions: KM12, 48 h; how it was run: as §3
[11] = Growth inhibition of human NCI-ADR-RES cells after 48 hrs by sulforhodamine B assay; how it was run: as §1
[12] = Growth inhibition of human SKOV3 cells after 48 hrs by sulforhodamine B assay; conditions: SK-OV-3, 48 h; how it was run: as §1
MCF7 = assay: Growth inhibition of human MCF7 cells after 48 hrs by sulforhodamine B assay; conditions: MCF7, 48 h; how it was run: as §3
[13] = Growth inhibition of human SF539 cells after 48 hrs by sulforhodamine B assay; conditions: SF-539, 48 h; how it was run: as §1
[14] = Growth inhibition of human OVCAR4 cells after 48 hrs by sulforhodamine B assay; conditions: OVCAR-4, 48 h; how it was run: as §1
U-251 = assay: Growth inhibition of human U251 cells after 48 hrs by sulforhodamine B assay; conditions: U-251, 48 h; how it was run: as §1
MDA-MB-468 = assay: Growth inhibition of human MDA-MB-468 cells after 48 hrs by sulforhodamine B assay; conditions: MDA-MB-468, 48 h; how it was run: as §3
M14 = assay: Growth inhibition of human M14 cells after 48 hrs by sulforhodamine B assay; conditions: M14, 48 h; how it was run: as §3
[15] = Growth inhibition of human PC3 cells after 48 hrs by sulforhodamine B assay; conditions: PC-3, 48 h; how it was run: as §1
SR = assay: Growth inhibition of human SR cells after 48 hrs by sulforhodamine B assay; how it was run: as §1
[16] = Growth inhibition of human HOP92 cells after 48 hrs by sulforhodamine B assay; conditions: HOP-92, 48 h; how it was run: as §3
[17] = Growth inhibition of human HCC2998 cells after 48 hrs by sulforhodamine B assay; conditions: HCC 2998, 48 h; how it was run: as §3
[18] = Growth inhibition of human LOXIMVI cells after 48 hrs by sulforhodamine B assay; conditions: LOX IMVI; how it was run: as §3
[19] = Growth inhibition of human HCT116 cells after 48 hrs by sulforhodamine B assay; conditions: HCT-116, 48 h; how it was run: as §3
[20] = Growth inhibition of human RPMI8226 cells after 48 hrs by sulforhodamine B assay; conditions: RPMI-8226, 48 h; how it was run: as §1
[21] = Growth inhibition of human Hs 578T cells after 48 hrs by sulforhodamine B assay; how it was run: as §3
[22] = Growth inhibition of human MOLT4 cells after 48 hrs by sulforhodamine B assay; conditions: MOLT-4, 48 h; how it was run: as §1
[23] = Growth inhibition of human UACC62 cells after 48 hrs by sulforhodamine B assay; conditions: UACC-62, 48 h; how it was run: as §2
SK-MEL-28 = assay: Growth inhibition of human SK-MEL-28 cells after 48 hrs by sulforhodamine B assay; conditions: SK-MEL-28, 48 h; how it was run: as §1
[24] = Growth inhibition of human DU145 cells after 48 hrs by sulforhodamine B assay; conditions: DU-145, 48 h; how it was run: as §3
ACHN = assay: Growth inhibition of human ACHN cells after 48 hrs by sulforhodamine B assay; how it was run: as §3
NCI-H522 = assay: Growth inhibition of human NCI-H522 cells after 48 hrs by sulforhodamine B assay; conditions: NCI-H522, 48 h; how it was run: as §1
MDA-MB-435 = assay: Growth inhibition of human MDA-MB-435 cells after 48 hrs by sulforhodamine B assay; conditions: MDA-MB-435, 48 h; how it was run: as §3
[25] = Growth inhibition of human SW620 cells after 48 hrs by sulforhodamine B assay; conditions: SW-620, 48 h; how it was run: as §1
[26] = Growth inhibition of human SNB19 cells after 48 hrs by sulforhodamine B assay; conditions: SNB-19, 48 h; how it was run: as §1
SK-MEL-2 = assay: Growth inhibition of human SK-MEL-2 cells after 48 hrs by sulforhodamine B assay; conditions: SK-MEL-2, 48 h; how it was run: as §1
786-0 = assay: Growth inhibition of human 786-0 cells after 48 hrs by sulforhodamine B assay; conditions: 786-0, 48 h; how it was run: as §3
MDA-MB-231 = assay: Growth inhibition of human MDA-MB-231 cells after 48 hrs by sulforhodamine B assay; conditions: MDA-MB-231, 48 h; how it was run: as §3
[27] = Growth inhibition of human HL-60(TB) cells after 48 hrs by sulforhodamine B assay; conditions: HL-60, 48 h
How it was run: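 Five-dose study across the 60-cell human tumour panel. GI50 is the drug concentration giving a 50% reduction in net protein increase relative to control cells.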

COc1ccc(/C=C/c2cc(OC)c(OC)c(OC)c2)cc1
GI50 [1]: 1880 nM
GI50 [2]: 3.45 µM
GI50 (SK-MEL-5): 2500 nM
GI50 [3]: 3.69 µM
GI50 (NCI-H23): 3.37 µM
GI50 [4]: 3000 nM
GI50 (CCRF-CEM): 2890 nM
GI50 [5]: 2820 nM
GI50 [6]: 2180 nM
GI50 (HT-29): 2320 nM
GI50 [7]: 3.14 µM
GI50 [8]: 5.29 µM
GI50 [9]: 2070 nM
GI50 [10]: 7.59 µM
GI50 (A498): 740 nM
GI50 (A549): 3.7 µM
GI50 (KM12): 3.63 µM
GI50 [11]: 3.01 µM
GI50 [12]: 3.34 µM
GI50 (MCF7): 1660 nM
GI50 [13]: 2180 nM
GI50 [14]: 4 µM
GI50 (U-251): 3.07 µM
GI50 (MDA-MB-468): 2220 nM
GI50 (M14): 2810 nM
GI50 [15]: 3.22 µM
GI50 (SR): 3.93 µM
GI50 [16]: 7.23 µM
GI50 [17]: 3.59 µM
GI50 [18]: 4.89 µM
GI50 [19]: 3.23 µM
GI50 [20]: 6.42 µM
GI50 [21]: 3.09 µM
GI50 [22]: 3.22 µM
GI50 [23]: 2370 nM
GI50 (SK-MEL-28): 3.86 µM
GI50 [24]: 4.23 µM
GI50 (ACHN): 4.51 µM
GI50 (NCI-H522): 3.7 µM
GI50 (MDA-MB-435): 1040 nM
GI50 [25]: 2070 nM
GI50 [26]: 4.85 µM
GI50 (SK-MEL-2): 3.95 µM
GI50 (786-0): 5.42 µM
GI50 (MDA-MB-231): 3.74 µM
GI50 [27]: 3.14 µM
